The assay has as its target Protein-arginine deiminase type-4 (Homo sapiens) (UniProt Q9UM07). The experiment in a line: PAD4 enzyme inhibition potency, late-stage follow-up, biochemical, BAEE substrate, citrulline absorbance, 8-point 0-10 µM (AID 588420). To be noted: recombinant PAD4, BAEE citrulline colorimetric absorbance. In a few lines:
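Test system: recombinant PAD4 enzyme; Timing: 15 min preincubation plus 15 min reaction at 37 °C; Technique: absorbance at 540 nm; Repeats: duplicate measurements at every concentration.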

The source made the active and inactive calls.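 How the source made its calls: active means IC50 at or below 1 µM; inactive means the rest.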

Sequence of Protein-arginine deiminase type-4 (Homo sapiens) (Q9UM07 whole entry, looked up): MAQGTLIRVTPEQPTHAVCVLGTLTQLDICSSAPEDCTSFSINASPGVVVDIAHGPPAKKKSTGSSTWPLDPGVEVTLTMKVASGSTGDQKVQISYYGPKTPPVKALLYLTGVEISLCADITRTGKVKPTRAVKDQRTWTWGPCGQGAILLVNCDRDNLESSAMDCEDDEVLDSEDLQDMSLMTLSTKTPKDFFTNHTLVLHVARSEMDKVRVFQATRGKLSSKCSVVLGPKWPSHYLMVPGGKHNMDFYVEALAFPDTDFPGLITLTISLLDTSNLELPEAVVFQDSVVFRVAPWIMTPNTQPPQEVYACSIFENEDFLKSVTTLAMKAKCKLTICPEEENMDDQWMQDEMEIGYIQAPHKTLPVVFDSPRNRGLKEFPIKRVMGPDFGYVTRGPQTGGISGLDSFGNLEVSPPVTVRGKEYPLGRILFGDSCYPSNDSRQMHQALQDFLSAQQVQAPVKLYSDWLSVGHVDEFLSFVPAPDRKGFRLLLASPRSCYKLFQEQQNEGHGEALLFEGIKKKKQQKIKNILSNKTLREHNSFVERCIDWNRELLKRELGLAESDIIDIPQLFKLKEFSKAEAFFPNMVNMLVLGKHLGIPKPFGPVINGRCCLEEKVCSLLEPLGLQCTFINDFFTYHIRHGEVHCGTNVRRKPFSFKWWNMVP

Regarding `COC1=CC(=O)c2nc(C#N)ccc2C1=O`, the IC50 result was “inactive”.
